Results on 3 molecules are retold here after paper PMC10441411 (bioRxiv, 2023).

In assay [1] the target is NR4A1 (Homo sapiens, UniProt P22736). As to the kind of experiment: NR4A1 degradation in human cell lines by immunoblotting. It is filed as cell-based. The following applies: CHL-1 cells. In short, it runs like this:
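CHL-1 and A375 human melanoma cells were grown in DMEM with 10% FBS and penicillin/streptomycin. Screening used 250 nM test compound for 16 h, read by immunoblot plus densitometry (n=2). A 16 h dose series gave the 50% degradation concentration. For pathway tests, CHL-1 were pretreated 10 min with 0.5 μM MG132 or 10 μM VHL 032, then exposed 16 h to DMSO or 500 nM. Lysates were made in RIPA with DTT.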
In general terms: A western blot detects proteins with antibodies after separation by electrophoresis.

Assay [2] has as its system MC38 colon adenocarcinoma. Put plainly: MC38 colon cancer syngeneic tumor growth. The format is in vivo, mouse. The following applies: WT mice; 1.8 mg/kg NR-V04 or 0.75 mg/kg celastrol i.p. twice a week from day 7. The method, boiled down:
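Mouse MC38 or Yummer1.7 cells (5 × 10^5) in PBS injected s.c. into 7–9-week-old WT or NSG hosts. Dosing started day 7 once tumors were palpable: test compound 1.8 mg/kg i.p. twice weekly, with celastrol 0.75 mg/kg (1.67 μmol/kg) in MC38 only. Vehicle was 50% phosal PG/45% miglyol 810N/5% polysorbate 80. Tumors were grown to 2 cm diameter endpoint.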

The test system of assay [3] is B16F10 melanoma. Put plainly: B16F10 melanoma syngeneic tumor growth. It is filed as in vivo, mouse. Conditions: WT mice; 1.8 mg/kg NR-V04 or 0.75 mg/kg celastrol i.p. twice a week from day 7.
Assay [4] has as its target NR4A1. Conditions: read-out: binding affinity of celastrol to NR4A1 (Kd); cited from earlier work.
Assay [5] deals with NR4A1 mRNA. As to the kind of experiment: NR4A1 mRNA by qPCR in CHL-1 cells. It is filed as cell-based, human. The following applies: 500 nM, time course, ACTB control.

pKd: −log10 of the molar value. Peptide text beside a SMILES is read from it. * marks the point of attachment. Cbz = O=C(OCc1ccccc1)*

The pKd is the Kd on a negative log10 scale, so that one unit is a factor of ten.

NR4A1 (Homo sapiens, UniProt P22736), sequence (P22736 whole entry): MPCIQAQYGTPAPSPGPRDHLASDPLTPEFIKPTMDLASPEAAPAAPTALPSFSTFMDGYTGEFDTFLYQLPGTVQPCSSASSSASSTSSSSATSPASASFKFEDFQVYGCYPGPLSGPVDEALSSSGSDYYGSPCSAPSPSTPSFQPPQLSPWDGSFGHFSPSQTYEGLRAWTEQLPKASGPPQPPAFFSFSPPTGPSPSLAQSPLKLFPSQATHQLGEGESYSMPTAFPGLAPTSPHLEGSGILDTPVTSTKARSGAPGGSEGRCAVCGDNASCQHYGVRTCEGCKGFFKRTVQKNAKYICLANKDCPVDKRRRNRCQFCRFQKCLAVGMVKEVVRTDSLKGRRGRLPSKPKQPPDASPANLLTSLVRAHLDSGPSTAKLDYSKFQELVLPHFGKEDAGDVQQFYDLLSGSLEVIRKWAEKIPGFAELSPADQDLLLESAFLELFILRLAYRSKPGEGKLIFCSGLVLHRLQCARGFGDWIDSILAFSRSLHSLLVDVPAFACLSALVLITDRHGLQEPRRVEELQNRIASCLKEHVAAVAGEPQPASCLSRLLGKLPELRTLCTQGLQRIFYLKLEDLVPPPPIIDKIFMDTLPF

Take `CC(C)C[C@@H](C=O)NC(=O)[C@H](CC(C)C)NC(=O)[C@H](CC(C)C)NC(=O)OCc1ccccc1` [MG132] (Cbz-Leu-Leu-Leu-aldehyde): in assay [1] (0.5 μM MG132 10 minutes, then 500 nM NR-V04 16 hours), the “effect of pretreatment on NR-V04-reduced NR4A1 protein level” value is reported as “effectively rescued”.
Consider `CC(=O)N[C@H](C(=O)N1C[C@H](O)C[C@H]1C(=O)NCc1ccc(-c2scnc2C)cc1)C(C)(C)C` [VHL-032], for which the “effect of pretreatment on NR-V04-induced degradation of NR4A1” value in assay [1] (10 μM VHL 032 10 minutes, then 500 nM NR-V04 16 hours) is “prevented”.
As to `CC1=C(O)C(=O)C=C2C1=CC=C1[C@@]2(C)CC[C@@]2(C)[C@@H]3C[C@](C)(C(=O)O)CC[C@]3(C)CC[C@]12C` [celastrol], the “tumor growth, MC38 model” value in assay [2] is “failed to inhibit tumor growth”. For the same molecule, the “tumor growth, B16F10 melanoma” value in assay [3] is “increased growth”. Moreover, the “NR4A1 protein level, initial screening” value in assay [1] (250 nM, 16 hours, immunoblotting and densitometry) is recorded as “did not alter”. For the same molecule, the NR4A1 protein level result in assay [1] (16 hours, dose series) is on record as “did not change”. Moreover, in assay [4], the pKd is 6.54. Besides, in assay [5], the “NR4A1 mRNA level” value is given as “increase in NR4A1 mRNA levels after 2 hrs”.
